Results published in ChEMBL document CHEMBL1275449, “Potent in vitro antifungal activities of naturally occurring acetylenic acids” (Antimicrob Agents Chemother, 2008).
Active and inactive are the calls of the source. The rule behind the calls is not given here.

Assays:
[1] = tested on: Trichophyton mentagrophytes; assay: Antifungal activity against Trichophyton mentagrophytes ATCC MYA-4439 at 162.1 uM after 5 days by CLSI method; format: functional, organism-based
Candida albicans [2] = assay: Antifungal activity against Fluconazole resistant Candida albicans clinical isolate 17 after 48 hrs by CLSI method; format: functional, organism-based
Outline: (§1)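 CLSI broth microdilution. Colonies from 24–72 h SD agar suspended in saline and sized by OD630 standard curve. Inoculum 1.5 × 10³ CFU/ml (final) in RPMI 1640 (0.2% dextrose, 0.03% glutamine, 0.165 M MOPS, pH 7.0). Twofold dilutions (11 levels) from 20% DMSO-saline, in duplicate. 35°C for 48 h, OD530 read before and after. IC50 fitted from % growth. MIC: no detectable growth. MFC: subculture onto SD agar.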

Candida albicans [3] = assay: Antifungal activity against Candida albicans ATCC 90028 after 48 hrs by CLSI method; format: functional, organism-based; details: ATCC 90028, 48 h; outline: as §1
Pichia kudriavzevii [4] = assay: Antifungal activity against Candida krusei ATCC 6258 after 48 hrs by CLSI method; format: functional, organism-based; details: ATCC 6258, 48 h
Outline: (§2)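 Candida inocula came from 24–72-h SD agar colonies suspended in saline. They were diluted by OD630 standard curve into RPMI 1640 (0.2% dextrose, 0.03% glutamine, 0.165 M MOPS, pH 7.0) to 1.5 × 10³ CFU/ml. Compounds were run as 11 twofold dilutions in 20% DMSO-saline, in duplicate, at 35°C for 48 h, with OD530 read before and after. Percent growth at the top concentration, IC50, MIC, and MFC (SD agar plating) were derived.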

Candida albicans [5] = assay: Antifungal activity against Candida albicans ATCC 200955 after 48 hrs by CLSI method; format: functional, organism-based; details: ATCC 200955, 48 h; outline: as §1
Cryptococcus neoformans [6] = assay: Antifungal activity against Cryptococcus neoformans ATCC 90113 at 162.1 uM after 72 hrs by CLSI method; format: functional, organism-based
Outline: (§3)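 SD broth replaced RPMI because growth in RPMI was poor; other CLSI conditions were kept. Inoculum was 1.5 × 10³ CFU/ml from colonies on SD agar, checked by plating. Twofold serial dilutions (11 concentrations) in 20% DMSO-saline were tested in duplicate. OD530 was read before and after incubation at 35°C for 72 h. Percent growth gave IC50; the MIC is the lowest concentration with no detectable growth.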

Vero = assay: Cytotoxicity against African green monkey Vero cells up to 32 uM by neutral red method; format: cell-based; details: chlorocebus sabaeus
Outline: (§4)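 Neutral red uptake cytotoxicity, top concentration 32 μM.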

Candida parapsilosis = assay: Antifungal activity against Candida parapsilosis ATCC 22019 at 162.1 uM after 48 hrs by CLSI method; format: functional, organism-based
Outline: (§5)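 Yeast suspensions made from 3-5 colonies off 24-72 h SD agar plates in saline. They were diluted by OD630 standard curve in RPMI 1640 (0.2% dextrose, 0.03% glutamine, 0.165 M MOPS, pH 7.0) to 1.5 × 10³ CFU/ml. Twofold dilutions (11 concentrations, 20% DMSO-saline) run in duplicate. OD530 read before and after 35°C, 48 h. Line values are top test concentrations; no-growth endpoints give MIC/MFC.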

Aspergillus niger = assay: Antifungal activity against Aspergillus niger ATCC 16404 at 162.1 uM after 48 hrs by CLSI method; format: functional, organism-based
Candida albicans [7] = assay: Antifungal activity against Candida albicans ATCC 14053 after 48 hrs by CLSI method; format: functional, organism-based; details: ATCC 14053, 48 h; outline: as §1
Nakaseomyces glabratus = assay: Antifungal activity against Candida glabrata ATCC 90030 at 162.1 uM after 48 hrs by CLSI method; format: functional, organism-based; outline: as §2
Cryptococcus neoformans [8] = assay: Antifungal activity against Cryptococcus neoformans ATCC 66031 at 162.1 uM after 72 hrs by CLSI method; format: functional, organism-based; outline: as §3
Candida albicans [9] = assay: Antifungal activity against Fluconazole resistant Candida albicans isolate 1 at 162.1 uM after 48 hrs by CLSI method; format: functional, organism-based
Outline: (§6)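 Candida in CLSI broth microdilution. Saline colony suspension set to 1.5 × 10³ CFU/ml (final) in MOPS-buffered RPMI 1640, pH 7.0. Test agent given as twofold serial dilutions in 20% DMSO-saline, duplicate wells. 35°C for 48 h. Growth read as OD530 before and after incubation. Percent inhibition scored at the highest test concentration.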

Trichophyton rubrum [10] = assay: Antifungal activity against Trichophyton rubrum ATCC MYA-4438 at 162.1 uM after 5 days by CLSI method; format: functional, organism-based
Candida albicans [11] = assay: Antifungal activity against Candida albicans ATCC 90028 at 162.1 uM after 48 hrs by CLSI method; format: functional, organism-based; outline: as §2
KB = assay: Cytotoxicity against human KB cells up to 32 uM by neutral red method; format: cell-based; outline: as §4
Candida albicans [12] = assay: Antifungal activity against Candida albicans ATCC 32354 after 48 hrs by CLSI method; format: functional, organism-based; details: ATCC 32354, 48 h; outline: as §1
[13] = tested on: Trichophyton mentagrophytes; assay: Antifungal activity against Trichophyton mentagrophytes ATCC MYA-4439 by CLSI method; format: functional, organism-based
Outline: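 Growth scraped from 1- to 6-week-old potato dextrose slants and filtered through Miracloth. Diluted in 5% Alamar blue-RPMI 1640 (MOPS pH 7.0) to 2.7 × 10⁴ CFU/ml. Eleven twofold dilutions in duplicate. Fluorescence at 544 nm excitation/590 nm emission read before and after 35°C, 5 days. IC50 fitted from percent growth. MIC taken as no detectable growth; MFC from clear or blue wells plated on PD agar.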

Candida albicans [14] = assay: Antifungal activity against Fluconazole resistant Candida albicans isolate 17 at 162.1 uM after 48 hrs by CLSI method; format: functional, organism-based; outline: as §6
Trichophyton rubrum [15] = assay: Antifungal activity against Trichophyton rubrum ATCC 10218 at 162.1 uM after 5 days by CLSI method; format: functional, organism-based
Candida albicans [16] = assay: Antifungal activity against Candida albicans ATCC 60193 after 48 hrs by CLSI method; format: functional, organism-based; details: ATCC 60193, 48 h; outline: as §1
[17] = tested on: Trichophyton mentagrophytes; assay: Antifungal activity against Trichophyton mentagrophytes ATCC 9533 at 162.1 uM after 5 days by CLSI method; format: functional, organism-based
Candida albicans [18] = assay: Antifungal activity against Candida albicans ATCC 200955 at 162.1 uM after 48 hrs by CLSI method; format: functional, organism-based; outline: as §2
Candida albicans [19] = assay: Antifungal activity against Candida albicans ATCC 60193 at 162.1 uM after 48 hrs by CLSI method; format: functional, organism-based; outline: as §2
Candida albicans [20] = assay: Antifungal activity against Fluconazole resistant Candida albicans clinical isolate 1 after 48 hrs by CLSI method; format: functional, organism-based; outline: as §1
LLC-PK1 = assay: Cytotoxicity against pig LLC-PK1 cells up to 32 uM by neutral red method; format: cell-based, Sus scrofa; outline: as §4
SK-MEL = assay: Cytotoxicity against human SK-MEL cells up to 32 uM by neutral red method; format: cell-based; outline: as §4
Aspergillus fumigatus [21] = assay: Antifungal activity against Aspergillus fumigatus ATCC 90906 after 48 h by CLSI method; details: ATCC 90906, 48 h
Candida albicans [22] = assay: Antifungal activity against Candida albicans ATCC 14053 at 162.1 uM after 48 hrs by CLSI method; format: functional, organism-based
Candida albicans [23] = assay: Antifungal activity against Candida albicans ATCC 32354 at 162.1 uM after 48 hrs by CLSI method; format: functional, organism-based; outline: as §2
Aspergillus fumigatus [24] = assay: Antifungal activity against Aspergillus fumigatus ATCC 204305 at 162.1 uM after 48 hrs by CLSI method; format: functional, organism-based
Aspergillus flavus = assay: Antifungal activity against Aspergillus flavus ATCC 204304 at 162.1 uM after 48 hrs by CLSI method; format: functional, organism-based
BT-549 = assay: Cytotoxicity against human BT549 cells up to 32 uM by neutral red method; format: cell-based; outline: as §4
Aspergillus fumigatus [25] = assay: Antifungal activity against Aspergillus fumigatus ATCC 204305 after 48 h by CLSI method; details: ATCC 204305, 48 h
Aspergillus fumigatus [26] = assay: Antifungal activity against Aspergillus fumigatus ATCC 90906 at 162.1 uM after 48 hrs by CLSI method; format: functional, organism-based
Pichia kudriavzevii [27] = assay: Antifungal activity against Candida krusei ATCC 6258 at 162.1 uM after 48 hrs by CLSI method; format: functional, organism-based; outline: as §2
SK-OV-3 = assay: Cytotoxicity against human SKOV3 cells up to 32 uM by neutral red method; format: cell-based; outline: as §4
Candida tropicalis = assay: Antifungal activity against Candida tropicalis ATCC 750 at 162.1 uM after 48 hrs by CLSI method; format: functional, organism-based; outline: as §5

CCCCCCCCCCCCCC#CCCCCC(=O)O [6-ICOSYNOIC ACID]
Activity [1]: inactive
IC50 (Candida albicans [2]): 55 µM
IC50 (Candida albicans [3]): 67.3 µM
IC50 (Pichia kudriavzevii [4]): 106 µM
IC50 (Candida albicans [5]): 53.4 µM
Activity (Cryptococcus neoformans [6]): inactive
Activity (Vero): Non-toxic
Activity (Candida parapsilosis): inactive
Activity (Aspergillus niger): inactive
IC50 (Candida albicans [7]): > 162 µM
Activity (Nakaseomyces glabratus): inactive
Activity (Cryptococcus neoformans [8]): inactive
Activity (Candida albicans [9]): inactive
Activity (Trichophyton rubrum [10]): inactive
Activity (Candida albicans [11]): inactive
Activity (KB): Non-toxic
IC50 (Candida albicans [12]): > 162 µM
IC50 [13]: > 162 µM
Activity (Candida albicans [14]): inactive
Activity (Trichophyton rubrum [15]): inactive
IC50 (Candida albicans [16]): 81 µM
Activity [17]: inactive
Activity (Candida albicans [18]): inactive
Activity (Candida albicans [19]): inactive
IC50 (Candida albicans [20]): 86.6 µM
Activity (LLC-PK1): Non-toxic
Activity (SK-MEL): Non-toxic
IC50 (Aspergillus fumigatus [21]): 81 µM
Activity (Candida albicans [22]): inactive
Activity (Candida albicans [23]): inactive
Activity (Aspergillus fumigatus [24]): inactive
Activity (Aspergillus flavus): inactive
Activity (BT-549): Non-toxic
IC50 (Aspergillus fumigatus [25]): 32.3 µM
Activity (Aspergillus fumigatus [26]): inactive
Activity (Pichia kudriavzevii [27]): inactive
Activity (SK-OV-3): Non-toxic
Activity (Candida tropicalis): inactive
